For one data set, the target named is HIV-1 integrase (Human immunodeficiency virus type 1 group M subtype B, UniProt P04585). The data set can be described thus: Strand transfer inhibition assay. It is filed as biochemical.
The nature of a further data set: Cytotoxicity assay. Format: cell-based, human. As to conditions: human, MT-4 cells. The essentials: (§1)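 MT-4 cells grown in RPMI-1640 with 10% FBS, 100 units per mL penicillin and streptomycin, at 37 °C in humidified 5% CO2. Cells seeded at 50 000 per well and exposed to test compound (2.5, 5, 10, 20, 40, 80 μM) for five days at 37 °C. MTT (final 0.5 mg mL−1) added for 2 h, then DMSO. A570 read; measured three times; CC50 calculated.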

A further data set relates to MT-4 cells. The data set can be described thus: Cytotoxicity assay. Format: cell-based, human. As to conditions: read-out: CC50, concentration that inhibits the proliferation of MT-4 cells by 50%, MTT, five days, average of at least three independent experiments. The essentials:
as §1

This is an account of results in publication PMC10945512 (RSC Advances, 2024).

As usually defined, the IC50 is the point on the concentration scale where inhibition reaches its midpoint. A lower IC50 goes with greater potency. Molecule `CCOC(=O)c1[nH]c2ccccc2c1Nc1ccccc1Cl` [Compound 4f, Ethyl 3-((2-chlorophenyl)amino)-1H-indole-2-carboxylate] registered an IC50 on HIV-1 integrase above 40 µM. The CC50 at 5 days in “Cytotoxicity assay” was above 80 µM.

On HIV-1 integrase, `CCOC(=O)c1cc2ccc(NCc3ccccc3F)cc2[nH]1` [Compound 16h, Ethyl 6-((2-fluorobenzyl)amino)-1H-indole-2-carboxylate] gave an IC50 of 8.68 ± 0.77 µM. Also, the CC50 at 5 days in “Cytotoxicity assay” was above 80 µM.

`CCOC(=O)c1cc2ccc(Nc3ccccc3OC)cc2[nH]1` [Compound 16e, Ethyl 6-((2-methoxyphenyl)amino)-1H-indole-2-carboxylate]: the IC50 against HIV-1 integrase was above 40 µM. This molecule gave a CC50 at 5 days in the data set “Cytotoxicity assay” above 80 µM.

In turn, `COc1ccc(Nc2ccc3cc(C(=O)O)[nH]c3c2)cc1` [Compound 17c, 6-((4-Methoxyphenyl)amino)-1H-indole-2-carboxylic acid] came in with an IC50 at HIV-1 integrase of 12.3 ± 1.06 µM. The same molecule registered a CC50 at 5 days in the data set “Cytotoxicity assay” above 80 µM.

With `CCOC(=O)c1cc2ccc(NCc3ccccc3Cl)cc2[nH]1` [Compound 16i, Ethyl 6-((2-chlorobenzyl)amino)-1H-indole-2-carboxylate], the IC50 on HIV-1 integrase came out at 14.6 ± 1.12 µM. The same molecule gave a CC50 at 5 days in the data set “Cytotoxicity assay” above 80 µM.

Consider `Cc1nnc(C(=O)NC(C)(C)c2nc(C(=O)NCc3ccc(F)cc3)c(O)c(=O)n2C)o1` [RAL, Raltegravir, reference compound], for which, in the data set “Cytotoxicity assay”, the CC50 at 5 days is above 80 µM.

For `CCOC(=O)c1[nH]c2ccccc2c1Nc1ccccc1OC` [Compound 4a, ethyl 3-((2-methoxyphenyl)amino)-1H-indole-2-carboxylate], at HIV-1 integrase, the IC50 was found to be 10.1 ± 0.56 µM. The same molecule yielded a CC50 at 5 days in the data set “Cytotoxicity assay” above 80 µM.

The molecule `CCOC(=O)c1cc2ccc(Nc3ccc(OC)c(F)c3)cc2[nH]1` [Compound 16f, Ethyl 6-((3-fluoro-4-methoxyphenyl)amino)-1H-indole-2-carboxylate] came in with an IC50 against HIV-1 integrase above 40 µM. Besides, in the data set “Cytotoxicity assay”, the CC50 at 5 days was above 80 µM.

With `CCOC(=O)c1cc2ccc(NCCc3ccc(F)cc3)cc2[nH]1` [Compound 16k, Ethyl 6-((4-fluorophenethyl)amino)-1H-indole-2-carboxylate], the IC50 on HIV-1 integrase is above 40 µM. For the same molecule, the CC50 at 5 days in the data set “Cytotoxicity assay” is above 80 µM.

`CCOC(=O)c1cc2ccc(NCc3ccc(OC)cc3)cc2[nH]1` [Compound 16j, Ethyl 6-((4-methoxybenzyl)amino)-1H-indole-2-carboxylate]: the midpoint of inhibition against HIV-1 integrase, the IC50, lay at 9.67 ± 0.89 µM. Besides, in “Cytotoxicity assay”, the CC50 at 5 days is above 80 µM.

With “Isopropyl 3-((4-chlorophenethoxy)methyl)-5-nitro-1H-indole-2-carboxylate [Compound 9b]”, the CC50 in the data set with MT-4 cells is above 80 µM.

Take `CCOC(=O)c1[nH]c2ccccc2c1Nc1ccc(OC)cc1` [Compound 4c, Ethyl 3-((4-methoxyphenyl)amino)-1H-indole-2-carboxylate]: on HIV-1 integrase, the IC50 is above 40 µM. Further, in the data set “Cytotoxicity assay”, the CC50 at 5 days was above 80 µM.

The molecule `O=C(O)c1cc2ccc(Nc3ccc(F)cc3)cc2[nH]1` [Compound 17a, 6-((4-Fluorophenyl)amino)-1H-indole-2-carboxylic acid] showed a half-maximal inhibitory concentration (IC50) at HIV-1 integrase of 3.11 ± 0.18 µM. In the data set “Cytotoxicity assay”, this molecule gave a CC50 at 5 days above 80 µM.

“isopropyl 5-nitro-3-((4-(trifluoromethyl)phenethoxy) methyl)-1H-indole-2-carboxylate [Compound 9a]”: in the data set on MT-4 cells, the CC50 was determined as 54.3 ± 4.79 µM.

On to `CCOC(=O)c1cc2ccc(Nc3ccc(OC)cc3)cc2[nH]1` [Compound 16c, Ethyl 6-((4-methoxyphenyl)amino)-1H-indole-2-carboxylate], for which, on HIV-1 integrase, the IC50 is above 40 µM. This molecule showed a CC50 at 5 days in “Cytotoxicity assay” above 80 µM.

At HIV-1 integrase, `O=C(O)c1cc2ccccc2[nH]1` [Compound 1, indole-2-carboxylic acid] gave an IC50 of 32.4 ± 4.51 µM. Moreover, the CC50 at 5 days in the data set “Cytotoxicity assay” was above 80 µM.

“5-nitro-3-(((4-(trifluoromethyl)benzyl)oxy)methyl)-1H-indole-2-carboxylic acid [Compound 10a]”: the CC50 with MT-4 cells amounted to 65.2 ± 5.22 µM.

With `COc1ccccc1Nc1ccc2cc(C(=O)O)[nH]c2c1` [Compound 17e, 6-((2-Methoxyphenyl)amino)-1H-indole-2-carboxylic acid], the concentration for half-maximal inhibition (IC50) on HIV-1 integrase was found to be 7.08 ± 0.63 µM. The same molecule returned a CC50 at 5 days in “Cytotoxicity assay” above 80 µM.

On HIV-1 integrase, `CCOC(=O)c1[nH]c2ccccc2c1Nc1cccc(OC)c1` [Compound 4b, Ethyl 3-((3-methoxyphenyl)amino)-1H-indole-2-carboxylate] showed an IC50 of 10.2 ± 0.67 µM. The molecule further gave a CC50 at 5 days in “Cytotoxicity assay” above 80 µM.

`CCOC(=O)c1cc2ccc(Nc3cccc(OC)c3)cc2[nH]1` [Compound 16d, Ethyl 6-((3-methoxyphenyl)amino)-1H-indole-2-carboxylate] came in with an IC50 at HIV-1 integrase above 40 µM. Moreover, the CC50 at 5 days in “Cytotoxicity assay” is above 80 µM.

`CCOC(=O)c1[nH]c2ccccc2c1Nc1ccc(OC)c(F)c1` [Compound 4d, Ethyl 3-((3-fluoro-4-methoxyphenyl)amino)-1H-indole-2-carboxylate]: the IC50 against HIV-1 integrase is 15.6 ± 1.03 µM. The same molecule registered a CC50 at 5 days in “Cytotoxicity assay” above 80 µM.

Turning to `CCOC(=O)c1cc2ccc(Nc3ccc(Br)cc3)cc2[nH]1` [Compound 16b, Ethyl 6-((4-bromophenyl)amino)-1H-indole-2-carboxylate], the IC50 at HIV-1 integrase is above 40 µM. In addition, the CC50 at 5 days in “Cytotoxicity assay” is above 80 µM.

Take `CCOC(=O)c1[nH]c2ccccc2c1Nc1ccc(F)cc1` [Compound 4e, Ethyl 3-((4-fluorophenyl)amino)-1H-indole-2-carboxylate]: the half-inhibitory concentration (IC50) at HIV-1 integrase was found to be 15.7 ± 1.06 µM. The CC50 at 5 days in “Cytotoxicity assay” is above 80 µM.

Consider `CCOC(=O)c1[nH]c2ccc(NC(=O)c3cnccn3)cc2c1Br` [Compound 13b, Ethyl 3-bromo-5-(pyrazine-2-carboxamido)-1H-indole-2-carboxylat], for which the 50% inhibitory concentration (IC50) against HIV-1 integrase worked out at 11.7 ± 1.08 µM. Moreover, in the data set “Cytotoxicity assay”, the CC50 at 5 days was above 80 µM.

For `CCOC(=O)c1cc2ccc(NCc3cccc(F)c3)cc2[nH]1` [Compound 16g, Ethyl 6-((3-fluorobenzyl)amino)-1H-indole-2-carboxylate], at HIV-1 integrase, the IC50 was above 40 µM. The molecule further returned a CC50 at 5 days in “Cytotoxicity assay” above 80 µM.

`CCOC(=O)c1cc2ccc(Nc3ccc(F)cc3)cc2[nH]1` [Compound 16a, Ethyl 6-((4-fluorophenyl)amino)-1H-indole-2-carboxylate] had a half-inhibitory concentration (IC50) at HIV-1 integrase above 40 µM. The molecule further yielded a CC50 at 5 days in the data set “Cytotoxicity assay” above 80 µM.

Molecule `O=C(O)c1cc2ccc(Nc3ccc(Br)cc3)cc2[nH]1` [Compound 17b, 6-((4-Bromophenyl)amino)-1H-indole-2-carboxylic acid] came in with a half-maximal inhibitory concentration (IC50) against HIV-1 integrase of 6.67 ± 0.51 µM. In “Cytotoxicity assay”, this molecule yielded a CC50 at 5 days above 80 µM.

The molecule `O=C(O)c1cc2ccc(NCc3cccc(F)c3)cc2[nH]1` [Compound 17g, 6-((3-Fluorobenzyl)amino)-1H-indole-2-carboxylic acid] registered an IC50 against HIV-1 integrase of 15.6 ± 1.09 µM. The molecule further yielded a CC50 at 5 days in “Cytotoxicity assay” above 80 µM.

In turn, `COc1ccc(Nc2ccc3cc(C(=O)O)[nH]c3c2)cc1F` [Compound 17f, 6-((3-Fluoro-4-methoxyphenyl)amino)-1H-indole-2-carboxylic acid] came in with an IC50 against HIV-1 integrase of 14.1 ± 0.78 µM. In addition, the CC50 at 5 days in “Cytotoxicity assay” was above 80 µM.

As to `CCOC(=O)c1[nH]c2ccc(NC(=O)c3ccc(F)cc3)cc2c1Br` [Compound 13a, ethyl 3-bromo-5-(4-fluorobenzamido)-1H-indole-2-carboxylate], the IC50 against HIV-1 integrase is 26 ± 1.27 µM. The molecule also showed a CC50 at 5 days in “Cytotoxicity assay” above 80 µM.
